Data published in ChEMBL document CHEMBL1126728, “Synthesis and biochemical evaluation of the CBI-PDE-I-dimer, a benzannelated analog of (+)-CC-1065 that also produces delayed toxicity in mice” (J Med Chem, 1993).

Tests used:
[1] = system: L1210; assay: In vitro cytotoxicity against mouse leukemia L1210 cells was determined; assay type: functional, cell-based
Method in brief: (§1)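 L1210 mouse leukemia cells in RPMI 1634 supplemented with 5% fetal calf serum, 0.075% sodium bicarbonate, penicillin and streptomycin. Drug added to cultures at about 5 × 10^3 cells/mL, incubated 3 days at 37 °C. Cell number counted with a Coulter counter; IC50 in nM, run side by side with the corresponding CPI analog.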

[2] = system: Mus musculus; assay: in vivo percent increase in lifespan (ILS) at the optimum dose in L1210 cells; assay type: functional
Method in brief: (§2)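 L1210 leukemia, passaged in syngeneic DBA/2 female mice, was implanted i.p. at 10^6 cells/mouse on day 0; one i.v. dose on day 1 (2% DMA/10% Emulphor EL-620P/88% water); 6 mice per group; dose-response run. Optimal dose = greatest efficacy with ≤15% drug-related deaths. %ILS = (median survival treated/median survival vehicle control − 1) × 100, counting long-term survivors.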

[3] = system: Mus musculus; assay: Optimum antitumor dose (OD) against L1210 mouse leukemia cells implanted intraperitoneally in CD2F1 mice (Highest dose tested); assay type: functional; method in brief: as §2
[4] = system: Mus musculus; assay: Optimum antitumor dose (OD) against L1210 mouse leukemia cells implanted intraperitoneally in CD2F1 mice; assay type: functional
Method in brief: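 L1210 cells passaged in DBA/2 female mice, implanted ip (10^6 cells/mouse) in CD2F1 mice, 6 per group, on day 0. Single iv dose 24 h later (day 1) in 2% DMA, 10% Emulphor EL-620P, 88% sterile water; dose response run. Optimum dose (µg/kg) is the dose giving greatest ILS (median survival) with ≤15% drug-related deaths.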

[5] = system: Mus musculus; assay: Median day of death (MDD) in normal (Non tumor bearing) mice treated with a single i.v. dose at 200 ug/kg; assay type: functional
Method in brief: (§3)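 Non-tumor-bearing mice got one intravenous injection in a vehicle of 2% DMA, 10% Emulphor EL-620P and 88% sterile water. Survival was followed for 90 days, which ended the experiment. Six mice per dose group; the value is the median day of death. Deaths after more than 28 days counted as delayed.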

[6] = system: Mus musculus; assay: Median day of death (MDD) in normal (Non tumor bearing) mice treated with a single i.v. dose at 25 ug/kg; assay type: functional; method in brief: as §3
[7] = system: Mus musculus; assay: Median day of death (MDD) in normal (Non tumor bearing) mice treated with a single i.v. dose at 50 ug/kg; assay type: functional; method in brief: as §3
[8] = system: Mus musculus; assay: Median day of death (MDD) in normal (Non tumor bearing) mice treated with a single i.v. dose at 100 ug/kg; assay type: functional; method in brief: as §3
[9] = system: Mus musculus; assay: Median day of death (MDD) in normal (Non tumor bearing) mice treated with a single i.v. dose at 400 ug/kg; assay type: functional; method in brief: as §3
[10] = system: L1210; assay: In vitro cytotoxicity against mouse leukemia L1210 cells; assay type: functional, cell-based; method in brief: as §1

| SMILES | IC50 [1] [nM] | ILS [2] [%] | OD [4] [mg/kg] | further results |
| --- | --- | --- | --- | --- |
| CC(=O)N1CC2C[C@]23C1=CC(=O)c1ccccc13 (single isomer, unassigned; (-)) | 70 |  |  |  |
| O=C(Nc1ccc2[nH]c(C(=O)N3CC4C[C@]45C3=CC(=O)c3ccccc35)cc2c1)c1cc2ccccc2[nH]1 (single isomer, unassigned; (-)) | 0.3 | 50 |  | OD [3]: 1.6 mg/kg |
| Cc1c[nH]c2c1[C@@]13CC1CN(C(=O)c1cc4cc(NC(=O)c5cc6ccccc6[nH]5)ccc4[nH]1)C3=CC2=O (some centres not stated) |  | 83 | 0.1 | MDD [5]: 3 |
| COc1c(O)c2c(c3cc(C(=O)N4CCc5c4c(O)c(OC)c4[nH]c(C(=O)N6C[C@H]7C[C@@]78C6=CC(=O)c6[nH]cc(C)c68)cc54)[nH]c13)CCN2C(N)=O [(+)-CC-1065] |  |  |  | MDD [6]: 42; MDD [7]: 41 |
| CC(=O)N1CC2C[C@@]23C1=CC(=O)c1ccccc13 (single isomer, unassigned; (+)) | 5 |  |  |  |
| OC1=CC2=NCC3C[C@@]23c2ccccc21 (some centres not stated) | 230 |  |  |  |
| COc1c(O)c2c(c3cc(C(=O)N4CCc5c4c(O)c(OC)c4[nH]c(C(=O)N6CC7C[C@@]78C6=CC(=O)c6ccccc68)cc54)[nH]c13)CCN2C(N)=O (some centres not stated) | 0.02 | 28 | 0.2 | MDD [8]: 41; MDD [5]: 38; MDD [6]: 48; MDD [9]: 5; MDD [7]: 42 |
| O=C1C=C2N(C(=O)c3cc4ccccc4[nH]3)CC3C[C@@]23c2ccccc21 (single isomer, unassigned; (+)) | 0.1 | 50 | 0.8 |  |
| COc1c(O)c2c(c3cc(C(=O)N4CCc5c4c(O)c(OC)c4[nH]c(C(=O)N6CC7C[C@]78C6=CC(=O)c6ccccc68)cc54)[nH]c13)CCN2C(N)=O (single isomer, unassigned; (-)) | 0.01 | 6 | 0.2 | MDD [9]: 5 |
| O=C1C=C2N(C(=O)c3cc4ccccc4[nH]3)CC3C[C@]23c2ccccc21 (single isomer, unassigned; (-)) | 12 |  |  |  |
| O=C(Nc1ccc2[nH]c(C(=O)N3CC4C[C@@]45C3=CC(=O)c3ccccc35)cc2c1)c1cc2ccccc2[nH]1 (single isomer, unassigned; (+)) | 0.006 | 67 | 0.1 | MDD [5]: 7 |
| OC1=CC2=NCC3C[C@]23c2ccccc21 (some centres not stated) |  |  |  | IC50 [10]: 6600 nM |
